Source: PubChem BioAssay (several laboratories)
KCC2 mod: modulators of human KCC2 chloride dependent transport | Q9H2X9 | KCC2 cells, thallium flux FluoZin-2 fluorescence | B-score of Tl+ flux slope (higher = more flux/activation; lower = inhibition) at 10 µM | hit rate 2.2% among 190,000;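 active = thallium flux slope and its plate-corrected score both differing from the plate sample mean at a set confidence after two filtering rounds, in either direction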;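 note: slope of fluorescence scaled to starting intensity during 10 to 20 s after thallium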
Autophagy HCS: modulators of autophagy. hit rate 0.98% among 190,000. calls only at 10 µM (by protocol). MEF GFP-LC3 puncta imaging; test concentration mostly 10 µM;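 active = percentage of spot-positive cells more than 3 SD above its plate mean, without a fluorescence outlier flag or 80% toxicity; inconclusive = no clear call, values can overlap the other calls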
WT yeast gro inh: growth inhibition of WT yeast, mitochondrial fusion screen; inhibition, % at 10 µM; mitochondrial fusion phenotypic screen, WT strain; hit rate 2.1% among 190,000; in the data active = inhibition above about 58%; tested in S. cerevisiae
Insulin prom up: MIN6 insulin promoter up-regulation | hit rate 0.3% among 190,000 | MIN6 insulin promoter-GFP reporter, high-content imaging; active compounds read high | z-score at 5 µM | AID 1625;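 active = z-score above 3 at 5 µM with at least 500 cells counted in the well; inconclusive = wells under 500 cells, flagged as cytotoxic or low count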
SKKanGAS inh: SKKanGAS growth inhibition; S. pyogenes SKKanGAS, kanamycin growth, BacTiter-Glo, 6 h; inhibition, % at 7.5 µM; hit rate 1.3% among 300,000;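 active = mean replicate score, as percent of positive control median, at least 50; inconclusive = mean below 50 but one replicate at or above 50; inactive = mean and every replicate below 50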;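 note: strain carries kanamycin resistance gene driven by streptokinase promoter and grows in 40 µg/ml kanamycin; loss of luminescence reflects streptokinase promoter inhibition or plain growth inhibition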
Rad51 HR inh: blocks human Rad51 in homologous recombination. Q06609. hRad51 DNA strand exchange, fluorescence dequenching. inhibition, % at 10 µM. hit rate 0.085% among 200,000;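 active = inhibition above 40% at the single screening dose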
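Test system: preformed human Rad51 ssDNA filaments. Compound dosing: single dose, 10 µM final compound. Incubation: filaments 15 min 37 °C, then compound 30 min. Technique: FRET fluorescence dequenching, excitation 485 nm, emission 520 nm. Read-out basis: percent inhibition from fluorescence, normalised to plate control and blank means. Benchmarks: plate controls and plate blanks.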
KCC2 secondary: KCC2 (human) modulation, secondary assay; shares compounds with KCC2 mod; HEK293-KCC2, thallium flux, FluoZin2 fluorescence; active compounds read high; normalised thallium flux (F/F0 slope) at 10 µM; hit rate 15% among 3,700;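 active = thallium flux slope above the same plate's solvent-only control mean plus 3 SD; inconclusive = the two replicate wells disagree; inactive = no significant difference from solvent-only control wells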
KCC2 bumet counter: thallium flux persisting under bumetanide in KCC2 cells, counter-screen secondary assay; shares compounds with KCC2 mod; HEK293-KCC2 + bumetanide/ouabain, thallium flux FluoZin2; active compounds read high; normalized thallium flux at 10 µM; hit rate 49% among 3,700; AID 1714;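 active = thallium entry rate above the same plate's blocked-transporter control wells by more than 3 SD; inconclusive = the two repeat wells disagree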;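 note: raw slope of fluorescence over initial fluorescence between 10 and 20 s after thallium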
KCC2 secondary2: confirmation of human KCC2 transport modulators | shares compounds with KCC2 mod | HEK293-KCC2, thallium flux FluoZin2 fluorescence; actives lie on both sides; F/F0 rise rate, 10–20 s post-thallium | normalized thallium flux at 10 µM | hit rate 23% among 3,700;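 active = thallium flux slope more than 3 SD above or below the plate's solvent-only control mean, mostly below; inconclusive = the two repeat wells disagreed; inactive = no significant shift from solvent-only controls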
HEK counter1: counter-screen for KCC2 modulators: effect in parental HEK293 cells | shares compounds with KCC2 mod | thallium flux FluoZin2, ouabain; baseline-ratio fluorescence slope, 10–20 s after thallium | thallium flux rate (normalised fluorescence) at 10 µM | hit rate 46% among 3,700 | AID 1716;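 active = thallium flux rate significantly above the same plate's solvent-only control wells, beyond their mean plus 3 SD; inconclusive = the two replicate wells gave conflicting results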
KCC2 retest ouab: KCC2 (human) modulation, ouabain retest; hit rate 48% among 3,700; shares compounds with KCC2 mod; raw Tl+ flux slope (below DMSO = inhibition, above = activation) at 10 µM; HEK293-KCC2, thallium flux FluoZin2 fluorescence; bidirectional: low = inhibitor, high = activator;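 active = thallium flux slope beyond 3 SD from same-plate DMSO control mean in most replicates, usually higher, sometimes lower; inconclusive = repeat tests gave conflicting results; inactive = no significant difference from controls in most replicates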;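 note: slope of initial-normalized fluorescence between seconds 10 and 20 after thallium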
HEK counter2: parental HEK flux effect, counter-screen 2; shares compounds with KCC2 mod; HEK293 parental, thallium flux FluoZin-2 fluorescence slope; thallium flux slope at 10 µM; hit rate 33% among 3,700; AID 1718;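 active = thallium flux slope above the same plate's solvent-control mean plus 3 SD in both duplicate wells; inconclusive = duplicate wells that disagreed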;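 note: run without ouabain in cells lacking the KCC2 cotransporter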
Of the large screens only hits and unclear results are named; the others gave an inactive call (follow-up assays come after a bar, where shown). An excerpt weighted towards active compounds, which were near 4.2% of everything screened.

COc1cccc(/C=N/NC(=S)NCCc2ccccc2)c1	none (no result: KCC2 mod, Autophagy HCS, WT yeast gro inh, Insulin prom up, Rad51 HR inh)
CN(CC(=O)Nc1ccccc1Cl)C(=O)CCc1nc2ccccc2c(=O)[nH]1	none (no result: KCC2 mod, Autophagy HCS, WT yeast gro inh, Insulin prom up, Rad51 HR inh)
O=C(COC(=O)c1ccc([N+](=O)[O-])s1)NCc1ccccc1	none
FC(F)(F)c1ccc(Cl)c(-n2c(-c3cc(C4CC4)[nH]n3)n[nH]c2=S)c1	KCC2 mod 4.1 (no result: Autophagy HCS, WT yeast gro inh) | KCC2 secondary inactive | KCC2 bumet counter 0.016 | KCC2 secondary2 inactive | HEK counter1 inconclusive | KCC2 retest ouab inconclusive | HEK counter2 inactive
CC(C)OC(=O)c1cc2c(ccn2C)n1CC(=O)N1CCC(Cc2ccccc2)CC1	KCC2 mod -5.7 | KCC2 secondary inactive | KCC2 bumet counter inactive | KCC2 secondary2 0.024 | HEK counter1 inconclusive | KCC2 retest ouab 0.014 | HEK counter2 inactive
O=C(NCc1ccccc1)c1c[nH]c2ccccc2c1=O	none (no result: KCC2 mod, Autophagy HCS, WT yeast gro inh, Insulin prom up, Rad51 HR inh)
COC(=O)c1sc(N)c(C(=O)OC)c1COC(=O)[C@@H](NS(=O)(=O)c1cccc(Cl)c1)C(C)C	none (no result: Insulin prom up)
Cc1cc(C)n(-c2nc(SCCN(C)C)c3c4c(sc3n2)CCCC4)n1	KCC2 mod 6.16 | KCC2 secondary inactive | KCC2 bumet counter 0.0199 | KCC2 secondary2 inactive | HEK counter1 0.0138 | KCC2 retest ouab 0.0253 | HEK counter2 0.016
Cc1cc(C(=O)C(C)OC(=O)c2ccc(NC(=O)CC#N)cc2)c(C)n1-c1ccccc1 (centres undefined)	none (no result: KCC2 mod, Autophagy HCS, WT yeast gro inh, Insulin prom up, Rad51 HR inh)
COc1ccc(-c2c(C(F)(F)F)oc3c(CN4CCN(C)CC4)c(O)ccc3c2=O)cc1	none
CCc1ccc(-n2c(=O)c3c(C)c(C(=O)N(C)C)sc3n(CC(=O)NCc3ccco3)c2=O)cc1	KCC2 mod 3.8 | KCC2 secondary inactive | KCC2 bumet counter inactive | KCC2 secondary2 inactive | HEK counter1 inactive | KCC2 retest ouab inactive | HEK counter2 inactive
O=C(O)CCC(=O)Nc1ccc(Sc2ccc([N+](=O)[O-])cc2)cc1	none
C=C1CCC[C@]2(C)C[C@H]3OC(=O)C(CNCCN(CC)CC)[C@H]3CC12 (some centres undefined)	none (no result: KCC2 mod, Autophagy HCS, WT yeast gro inh, Insulin prom up, Rad51 HR inh)
N=C1SC(c2ccccc2)C(=O)N1c1ncc(Cc2ccccc2Cl)s1 (centres undefined)	KCC2 mod 5.79, SKKanGAS inh 116.2 | KCC2 secondary inactive | KCC2 bumet counter 0.0198 | KCC2 secondary2 inactive | HEK counter1 0.0158 | KCC2 retest ouab inconclusive | HEK counter2 0.0198
O=C(NC(=S)Nc1cccc([N+](=O)[O-])c1)c1ccccc1	KCC2 mod 12 (no result: Autophagy HCS, WT yeast gro inh) | KCC2 secondary inactive | KCC2 bumet counter 0.03 | KCC2 secondary2 inactive | HEK counter1 inconclusive | KCC2 retest ouab inactive | HEK counter2 inconclusive
COc1ccc2nc(NC(=O)Nc3ccccc3)sc2c1	none (no result: Insulin prom up)
CC1=C(C(=O)OC2CCCCC2)C(c2ccc(F)cc2)NC(=O)N1 (centres undefined)	none (no result: KCC2 mod, Autophagy HCS, WT yeast gro inh, Insulin prom up, Rad51 HR inh)
CC1=CC(=O)N(c2ccn(C)n2)C1=O	none (no result: Autophagy HCS, WT yeast gro inh)
COC(=O)Nc1nc2ccc(-c3n[nH]c(=O)c4ccccc34)cc2[nH]1	none (no result: Rad51 HR inh)
COc1ccccc1-c1nnc2sc(COc3ccc(F)cc3)nn12	KCC2 mod -3.91 (no result: WT yeast gro inh, Rad51 HR inh) | KCC2 secondary inactive | KCC2 bumet counter inactive | KCC2 secondary2 inconclusive | HEK counter1 0.00588 | KCC2 retest ouab 0.0146 | HEK counter2 inconclusive
Cc1ccc2c(c1)c(N=NC(N)=S)c(O)n2Cc1ccccc1	KCC2 mod 4.3 | KCC2 secondary inactive | KCC2 bumet counter 0.0075 | KCC2 secondary2 inactive | HEK counter1 0.011 | KCC2 retest ouab inactive | HEK counter2 0.014
CCOc1ccc(OCC)c(NS(=O)(=O)c2cccc3nsnc23)c1	KCC2 mod 18.4 | KCC2 secondary 0.0133 | KCC2 bumet counter 0.0726 | KCC2 secondary2 inactive | HEK counter1 0.0274 | KCC2 retest ouab 0.0353 | HEK counter2 0.0134
Nc1nnc(-c2ccccc2[N+](=O)[O-])o1	none (no result: Rad51 HR inh)
COCCNC(=O)CN(c1cc(C(F)(F)F)ccc1Cl)S(C)(=O)=O	KCC2 mod -4 | KCC2 secondary inactive | KCC2 bumet counter inconclusive | KCC2 secondary2 inactive | HEK counter1 inconclusive | KCC2 retest ouab inactive | HEK counter2 inactive
COc1ccc(CNC(=O)c2csc(Cc3ccc(Cl)cc3)n2)cc1	none (no result: KCC2 mod, Insulin prom up, Rad51 HR inh) | KCC2 secondary inactive | KCC2 bumet counter inconclusive | KCC2 secondary2 0.0249 | HEK counter1 inconclusive | KCC2 retest ouab 0.0152 | HEK counter2 inactive
c1ccc(C2Oc3ccccc3C3CC(c4cccs4)=NN32)cc1 (centres undefined)	KCC2 mod 9.34 (no result: Insulin prom up) | KCC2 secondary inactive | KCC2 bumet counter 0.0458 | KCC2 secondary2 inactive | HEK counter1 0.0598 | KCC2 retest ouab 0.0546 | HEK counter2 0.0197
O=C(NC(=S)Nc1ccccn1)c1cccc([N+](=O)[O-])c1	KCC2 mod 7.99 (no result: Autophagy HCS, WT yeast gro inh) | KCC2 secondary inconclusive | KCC2 bumet counter 0.0419 | KCC2 secondary2 inactive | HEK counter1 0.0138 | KCC2 retest ouab inactive | HEK counter2 0.0129
C/C(=N\NC(=S)Nc1ccccc1C)c1cc2ccccc2o1	KCC2 mod 40 (no result: Autophagy HCS, WT yeast gro inh) | KCC2 secondary inactive | KCC2 bumet counter 0.047 | KCC2 secondary2 0.048 | HEK counter1 0.043 | KCC2 retest ouab 0.052 | HEK counter2 0.035
Cc1ccc(NC(=S)NNC(=O)c2ccccc2OC(F)F)cc1	KCC2 mod 8.4 (no result: Rad51 HR inh) | KCC2 secondary inactive | KCC2 bumet counter 0.022 | KCC2 secondary2 inactive | HEK counter1 0.018 | KCC2 retest ouab 0.028 | HEK counter2 0.013
Cc1ccc(NC(=O)c2cc(S(=O)(=O)NCCC3=CCCCC3)ccc2F)cc1F	none
CC(C)C(=O)NC(=S)N1CCc2ccccc21	KCC2 mod 5.17 (no result: Rad51 HR inh) | KCC2 secondary inactive | KCC2 bumet counter 0.0207 | KCC2 secondary2 inconclusive | HEK counter1 0.0182 | KCC2 retest ouab 0.0283 | HEK counter2 0.0165
CC(=O)Nc1c2c3c(cccc3n(C)c1=O)C(=O)c1ccccc1-2	none (no result: KCC2 mod, Insulin prom up)
O=C(NNC(=S)Nc1ccc(F)cc1)c1ccccc1OC(F)F	none
Cc1cc(NC(=O)CN2C(=O)c3ccccc3S2(=O)=O)no1	none (no result: KCC2 mod, Autophagy HCS, WT yeast gro inh, Insulin prom up, Rad51 HR inh)
